# Test results from ChEMBL document CHEMBL1126763, “Nonpeptide angiotensin II receptor antagonists. Synthesis and biological activity of potential prodrugs of benzimidazole-7-carboxylic acids” (J Med Chem, 1993).
# Experiments:
# Type in all cases: functional, organism-based
# Parameters in all cases: dose 0.1 mg/kg
# [1] = target: T1, Angiotensin II receptor (Rattus norvegicus) (UniProt P29089+P25095+P35351); assay: Inhibitory activity on AII (100 ng/kg iv)-induced pressor response after administration at 0.1 mg/kg po in conscious male Sprague-Dawley rats at 2 h.
# In short: (§1)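 Conscious male Sprague-Dawley rats received test compounds orally at 0.1 mg/kg. AII (100 ng/kg iv) was given as a pressor challenge at each time point after dosing, and percent inhibition of the pressor response was recorded. Experiments were run in duplicate (n = 2); parent drug and one ester used n = 3. Inhibition may vary by less than 30%.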
# [2] = target: T1, Angiotensin II receptor (Rattus norvegicus); assay: Inhibitory activity on AII (100 ng/kg iv)-induced pressor response after administration at 0.1 mg/kg po in conscious male Sprague-Dawley rats at 5 h.; in short: as §1
# [3] = target: T1, Angiotensin II receptor (Rattus norvegicus); assay: Inhibitory activity on AII (100 ng/kg iv)-induced pressor response after administration at 0.1 mg/kg po in conscious male Sprague-Dawley rats at 3 h.; in short: as §1
# [4] = target: T1, Angiotensin II receptor (Rattus norvegicus); assay: Inhibitory effect on AII (100 ng/kg iv)-induced pressor response after administration at 0.1 mg/kg po in conscious male Sprague-Dawley rats at 0.5 h.; in short: as §1
# [5] = target: T1, Angiotensin II receptor (Rattus norvegicus); assay: Inhibitory activity on AII (100 ng/kg iv)-induced pressor response after administration at 0.1 mg/kg po in conscious male Sprague-Dawley rats at 24 h.; in short: as §1
# [6] = target: T1, Angiotensin II receptor (Rattus norvegicus); assay: Inhibitory activity on AII (100 ng/kg iv)-induced pressor response after administration at 0.1 mg/kg po in conscious male Sprague-Dawley rats at 7 h.; in short: as §1
# [7] = target: T1, Angiotensin II receptor (Rattus norvegicus); assay: Inhibitory activity on AII (100 ng/kg iv)-induced pressor response at 0.1 mg/kg po in conscious male Sprague-Dawley rats at 1 h.; in short: as §1
inhibition [1],inhibition [2],inhibition [3],inhibition [4],inhibition [5],inhibition [6],inhibition [7],Structure (SMILES)
79%,68%,72%,23%,28%,57%,55%,CCOc1nc2cccc(C(=O)OCOC(=O)OC(C)C)c2n1Cc1ccc(-c2ccccc2-c2nn[nH]n2)cc1
87%,70%,85%,49%,6%,44%,83%,CCOc1nc2cccc(C(=O)OCc3oc(=O)oc3C)c2n1Cc1ccc(-c2ccccc2-c2nn[nH]n2)cc1
56%,44%,52%,80%,6%,20%,40%,CCOc1nc2cccc(C(=O)OCOC(=O)C(C)C)c2n1Cc1ccc(-c2ccccc2-c2nn[nH]n2)cc1
57%,44%,58%,10%,22%,30%,49%,CCOc1nc2cccc(C(=O)OCOC(=O)OCC3CC3)c2n1Cc1ccc(-c2ccccc2-c2nn[nH]n2)cc1
60%,38%,60%,76%,-4%,31%,76%,CCOc1nc2cccc(C(=O)OCOC(=O)CC)c2n1Cc1ccc(-c2ccccc2-c2nn[nH]n2)cc1
80%,61%,80%,-3%,3%,64%,36%,CCOc1nc2cccc(C(=O)OCOC(=O)/C=C/c3ccccc3)c2n1Cc1ccc(-c2ccccc2-c2nn[nH]n2)cc1
92%,84%,86%,86%,28%,75%,90%,CCOc1nc2cccc(C(=O)OC(C)OC(C)=O)c2n1Cc1ccc(-c2ccccc2-c2nn[nH]n2)cc1 (stereo unspecified)
76%,89%,85%,0%,14%,80%,5%,CCOc1nc2cccc(C(=O)OCOC(=O)C3CCCCC3)c2n1Cc1ccc(-c2ccccc2-c2nn[nH]n2)cc1
86%,63%,84%,16%,13%,53%,72%,CCOc1nc2cccc(C(=O)OC(C)OC(=O)OC(CC)CC)c2n1Cc1ccc(-c2ccccc2-c2nn[nH]n2)cc1 (stereo unspecified)
4%,53%,15%,1%,11%,54%,-3%,CCOc1nc2cccc(C(=O)OCOC(=O)OC3CCCCC3)c2n1Cc1ccc(-c2ccccc2-c2nn[nH]n2)cc1
51%,85%,67%,7%,43%,,24%,CCOc1nc2cccc(C(=O)O)c2n1Cc1ccc(-c2ccccc2-c2nnn[nH]2)cc1
81%,75%,88%,32%,55%,77%,63%,CCCCc1nc2cccc(C(=O)OCc3oc(=O)oc3C)c2n1Cc1ccc(-c2ccccc2-c2nn[nH]n2)cc1
18%,18%,16%,4%,,8%,16%,CCCCc1nc2cccc(C(=O)OCc3ccncc3)c2n1Cc1ccc(-c2ccccc2-c2nn[nH]n2)cc1
12%,35%,21%,5%,17%,34%,1%,CCCCc1nc(Cl)c(CO)n1Cc1ccc(-c2ccccc2-c2nnn[nH]2)cc1
